From ChEMBL document CHEMBL1123213, “Neuroleptic activity of chiral trans-hexahydro-gamma-carbolines” (J Med Chem, 1986)

What was measured:
Rattus norvegicus [1] = organism: Rattus norvegicus; test: Compound was tested for the antagonistic activity against amphetamine-induced stereotypy in rat.; assay type: functional
Procedure, shortened: (§1)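 Rats housed singly in covered compartments, briefly acclimated, then dosed sc in groups of five at doses spaced 0.5 log unit (1, 3.2, 10, 32 mg/kg). d-Amphetamine sulfate 5 mg/kg ip given 1, 5 and 24 h later. Behaviour scored on a six-point scale 1 h after each challenge. ED50 by linear regression or by inspection; no fiducial limits.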

Dopamine receptor [2] = test: Inhibition of [3H]spiroperidol (0.5 nM) binding to dopamine receptor from rat striatal membrane.
Rattus norvegicus [3] = test: Antagonistic activity against amphetamine-induced stereotypy in rats; (5 mg/kg administered ip 1 hr after the test compound).; assay type: functional; procedure, shortened: as §1
Rattus norvegicus [4] = test: Compound was tested for the antagonistic activity against amphetamine-induced stereotypy in rats; (5 mg/kg administered ip 5 hr after the test compound).; assay type: functional; procedure, shortened: as §1
Rattus norvegicus [5] = test: Compound was tested for the antagonistic activity against amphetamine-induced stereotypy in rats; (5 mg/kg administered ip 24 hr after the test compound).; assay type: functional; procedure, shortened: as §1
Rattus norvegicus [6] = test: Compound was tested for the antagonistic activity against amphetamine-induced stereotypy in rats; (5 mg/kg administered ip 24 hr after the test compound); assay type: functional; procedure, shortened: as §1
Rattus norvegicus [7] = test: Compound was tested for the antagonistic activity against amphetamine-induced stereotypy in rats; (5 mg/kg administered ip 5 hr after the test compound); assay type: functional; procedure, shortened: as §1
Mus musculus [8] = test: Compound was tested for the anticholinergic activity against tetrabenazine-treated mice; activity expressed as the pupil size at the dose of 100 mg/kg sc; assay type: functional; conditions: route subcutaneous
Procedure, shortened: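 Groups of five mice dosed sc with test compound, then 1 h later tetrabenazine 32 mg/kg ip. After 30 min, pupil size measured with a binocular microscope; reticle readings converted to mm. Reported as mean ± SD pupil size (mm). Vehicle-pretreated tetrabenazine control groups of five run alongside.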

Mus musculus [9] = test: Compound was tested for the anticholinergic activity against tetrabenazine-treated mice; activity expressed as the pupil size at the dose of 32 mg/kg sc; assay type: functional; conditions: route subcutaneous
Rattus norvegicus [10] = test: Compound was tested for the antagonistic activity against amphetamine-induced stereotypy in rats; (5 mg/kg administered ip 5 after the test compound).; assay type: functional; procedure, shortened: as §1
Dopamine receptor [11] = test: Compound was tested for inhibition of [3H]spiroperidol (0.5 nM) binding to dopamine receptor from rat striatal membrane; Insoluble
Mus musculus [12] = test: Compound was tested for the anticholinergic activity against tetrabenazine-treated mice; activity expressed as the pupil size at the dose of 1 mg/kg sc; conditions: route subcutaneous
Mus musculus [13] = test: Compound was tested for the anticholinergic activity against tetrabenazine-treated mice; activity expressed as the pupil size at the dose of 10 mg/kg sc; assay type: functional; conditions: route subcutaneous
Procedure, shortened: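 Mice in groups of five dosed sc, then given tetrabenazine 32 mg/kg ip 1 h later. Pupils measured 30 min afterward under a binocular microscope, with reticle readings converted to mm. Reported as mean ± SD pupil size. Vehicle-pretreated tetrabenazine groups served as controls.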

[14] = Rattus norvegicus, ip, 1 h, read-out: ED50
[15] = Rattus norvegicus, ip, 24 h, read-out: ED50
[16] = Rattus norvegicus, ip, 5 h, read-out: ED50

Row | Structure (SMILES) | IC50 (Dopamine receptor [2]) [nM] | ED50 (Rattus norvegicus [3]; [14]) [mg/kg] | ED50 (Rattus norvegicus [4]) [mg/kg] | ED50 (Rattus norvegicus [5]) [mg/kg] | also measured
1 | CN1CCC2C(C1)c1cc(F)ccc1N2c1ccc(F)cc1.Cl (configuration not stated) | 7.5 |  |  |  | ED50 (Rattus norvegicus [1]): 0.3 mg/kg
2 | Cl.O=C(O)CCCN1CCc2c(c3cc(F)ccc3n2-c2ccc(F)cc2)C1 | > 320 |  |  |  | 
3 | OC(CCN1CC[C@H]2[C@H](C1)c1cc(F)ccc1N2c1ccc(F)cc1)(c1ccccc1)c1ccccc1 | 220 | > 10 | > 10 |  | 
4 | Cl.O=C(CCCN1CCC(N(c2ccc(F)cc2)c2ccc(F)cc2)CC1)c1ccc(F)cc1 | 68 | > 32 |  | > 32 | 
5 | Fc1ccc(N2c3ccc(F)cc3[C@H]3CNCC[C@@H]32)cc1 | 6.7 | 0.36 |  |  | ED50 (Rattus norvegicus [6]; [15]): > 10 mg/kg; ED50 (Rattus norvegicus [7]; [16]): 0.45 mg/kg
6 | Cl.Fc1ccc(N(c2ccc(F)cc2)C2CCNCC2)cc1 | > 1000 |  |  |  | 
7 | O[C@H](CCCN1CC[C@H]2[C@H](C1)c1cc(F)ccc1N2c1ccc(F)cc1)c1ccc(F)cc1 (stereo in doubt; 2b) | 350 |  |  |  | ED50 (Rattus norvegicus [6]): >10 mg/kg; ED50 (Rattus norvegicus [3]): >10 mg/kg; ED50 (Rattus norvegicus [7]): 5.7 mg/kg
8 | Cl.O=C1CNC(=O)N1CCCCN1CC[C@@H]2c3cc(F)ccc3N(c3ccc(F)cc3)[C@H]2C1 | 12 | 0.057 | 0.018 | 0.18 | 
9 | CC(=O)NCCCCN1CCc2c(c3cc(F)ccc3n2-c2ccc(F)cc2)C1.Cl | 54 |  |  |  | ED50 (Rattus norvegicus [1]): > 3.2 mg/kg
10 | CN1CCN(C2=Nc3cc(Cl)ccc3Nc3ccccc32)CC1 [CLOZAPINE] |  |  |  |  | Pupil size (Mus musculus [8]): 1.13 mm
11 | O=C(NCCN1CC[C@H]2[C@H](C1)c1cc(F)ccc1N2c1ccc(F)cc1)C(CO)c1ccccc1 (some centres not stated) | 35 | 2.8 | 0.89 | 32 | Pupil size (Mus musculus [9]): 0.23 mm
12 | CC(=O)NCCCCN1CCC2C(C1)c1cc(F)ccc1N2c1ccc(F)cc1.Cl (configuration not stated) | 13 |  |  |  | ED50 (Rattus norvegicus [1]): 0.006 mg/kg
13 | O[C@H](CCCN1CC[C@@H]2[C@@H](C1)c1cc(F)ccc1N2c1ccc(F)cc1)c1ccc(F)cc1 (stereo in doubt; 2d) | 1800 |  |  |  | ED50 (Rattus norvegicus [6]): >10 mg/kg; ED50 (Rattus norvegicus [3]): >10 mg/kg; ED50 (Rattus norvegicus [7]): 18.1 mg/kg
14 | O=C1CNC(=O)N1CCN1CCC2c3cc(F)ccc3N(c3ccc(F)cc3)C2C1 (configuration not stated) | 26 | 0.57 | 0.57 | > 32 | 
15 | Cl.O[C@H](CCCN1CCC2C(C1)c1cc(F)ccc1N2c1ccc(F)cc1)c1ccc(F)cc1 (some centres not stated) | 25 | 0.21 | 0.05 | 0.02 | 
16 | Cl.O=C1CNC(=O)N1CCCCCN1CC[C@@H]2c3cc(F)ccc3N(c3ccc(F)cc3)[C@H]2C1 | 6 | 0.04 | 0.02 | 0.05 | 
17 | Cl.O=C1CNC(=O)N1CCCCCCN1CCC2c3cc(F)ccc3N(c3ccc(F)cc3)C2C1 (configuration not stated) | 9.4 | 0.18 | 0.033 | > 0.32 | 
18 | Fc1ccc(-n2c3c(c4cc(F)ccc42)CNCC3)cc1 | 350 | > 10 |  |  | 
19 | O[C@H](CCCN1CC[C@@H]2[C@@H](C1)c1cc(F)ccc1N2c1ccc(F)cc1)c1ccc(F)cc1 (stereo in doubt; 2c) | 22 |  |  |  | ED50 (Rattus norvegicus [6]): 0.02 mg/kg; ED50 (Rattus norvegicus [3]): 0.05 mg/kg; ED50 (Rattus norvegicus [7]): 0.02 mg/kg
20 | Cl.O=C(NCCCCCCN1CCc2c(c3cc(F)ccc3n2-c2ccc(F)cc2)C1)c1ccccc1 | 8.5 |  |  |  | ED50 (Rattus norvegicus [1]): > 10 mg/kg

Row | Structure (SMILES) | IC50 (Dopamine receptor [2]) [nM] | ED50 (Rattus norvegicus [3]; [14]) [mg/kg] | ED50 (Rattus norvegicus [4]) [mg/kg] | ED50 (Rattus norvegicus [5]) [mg/kg] | also measured
21 | O[C@H](CCCN1CC[C@H]2[C@H](C1)c1cc(F)ccc1N2c1ccc(F)cc1)c1ccc(F)cc1 (stereo in doubt; 2a) | 25 |  |  |  | ED50 (Rattus norvegicus [6]): 0.02 mg/kg; ED50 (Rattus norvegicus [3]): 0.21 mg/kg; ED50 (Rattus norvegicus [7]): 0.05 mg/kg
22 | Cl.O=C1CNC(=O)N1CCCCCCN1CCc2c(n(-c3ccc(F)cc3)c3ccc(F)cc23)C1 | 5.8 | 1 | 0.75 | > 10 | 
23 | OC(CCCN1CCc2c(c3cc(F)ccc3n2-c2ccc(F)cc2)C1)c1ccc(F)cc1 (configuration not stated) [FLUTROLINE] | 12 | 1 |  |  | ED50 (Rattus norvegicus [6]; [15]): 2.2 mg/kg; ED50 (Rattus norvegicus [7]; [16]): 0.15 mg/kg
24 | Cl.O=C(Nc1ccccc1)OCCN1CC[C@H]2[C@H](C1)c1cc(F)ccc1N2c1ccc(F)cc1 | 45 | 0.57 | 0.45 | 2.3 | 
25 | Cl.O=C(CCCN1CC[C@H]2[C@H](C1)c1cc(F)ccc1N2c1ccc(F)cc1)Nc1ccccc1 | 19 | 0.45 |  | 1.8 | Pupil size (Mus musculus [9]): 0.28 mm; ED50 (Rattus norvegicus [10]): 0.18 mg/kg
26 | CN1CCc2c(c3cc(F)ccc3n2-c2ccc(F)cc2)C1.Cl |  |  |  |  | ED50 (Rattus norvegicus [1]): > 1 mg/kg
27 | O=C1CNC(=O)N1CCCN1CCC2c3cc(F)ccc3N(c3ccc(F)cc3)C2C1 (configuration not stated) | 14 | 0.11 | 0.05 | > 0.32 | 
28 | Cl.O=C(NCCCCCCN1CCC2C(C1)c1cc(F)ccc1N2c1ccc(F)cc1)c1ccccc1 (configuration not stated) | 13 |  |  |  | ED50 (Rattus norvegicus [1]): 0.1 mg/kg
29 | I.O=C(CCCN1CC[C@H]2[C@H](C1)c1cc(F)ccc1N2c1ccc(F)cc1)N(c1ccccc1)C1CCCCC1 |  | > 32 | 1 | < 32 | IC50 (Dopamine receptor [11]): Insoluble
30 | Fc1ccc(N2c3ccc(F)cc3[C@H]3CN(CCn4c5ccccc5c5ccccc54)CC[C@@H]32)cc1 |  | > 32 | > 32 |  | IC50 (Dopamine receptor [11]): Insoluble
31 | Cl.O=C(O)CCCN1CCC2C(C1)c1cc(F)ccc1N2c1ccc(F)cc1 (configuration not stated) | 140 |  |  |  | ED50 (Rattus norvegicus [1]): 0.36 mg/kg
32 | Cl.OC(CCCN1CCC(N(c2ccc(F)cc2)c2ccc(F)cc2)CC1)c1ccc(F)cc1 (configuration not stated) | 1000 |  |  |  | 
33 | O=C(CCCN1CC[C@H]2[C@H](C1)c1cc(F)ccc1N2c1ccc(F)cc1)NC1CCCCC1 | 12 | 0.45 | 0.14 | 0.57 | Pupil size (Mus musculus [9]): 0.23 mm
34 | O=C(CCCN1CCC(O)(c2ccc(Cl)cc2)CC1)c1ccc(F)cc1 [HALOPERIDOL] |  | 0.66 |  |  | ED50 (Rattus norvegicus [6]; [15]): > 10 mg/kg; ED50 (Rattus norvegicus [7]; [16]): 0.75 mg/kg
35 | OC1(c2ccc(Cl)c(C(F)(F)F)c2)CCN(CCCC(c2ccc(F)cc2)c2ccc(F)cc2)CC1 [PENFLURIDOL] | 62 | ~32 |  |  | ED50 (Rattus norvegicus [6]; [15]): 3.9 mg/kg; ED50 (Rattus norvegicus [7]; [16]): 2.4 mg/kg
36 | Cl.O=C1CNC(=O)N1CCCCCCN1CC[C@@H]2c3cc(F)ccc3N(c3ccc(F)cc3)[C@H]2C1 | 14 | 0.13 | 0.02 | 0.07 | 
37 | CN1[C@@H]2CC[C@H]1C[C@@H](OC(=O)C(CO)c1ccccc1)C2.O=S(=O)(O)O (some centres not stated) [ATROPINE SULFATE] |  |  |  |  | Pupil size (Mus musculus [12]): 1.98 mm
38 | Fc1ccc(N2c3ccc(F)cc3[C@@H]3CNCC[C@H]32)cc1 | 3200 |  |  |  | 
39 | CNCCCN1c2ccccc2CCc2ccccc21.Cl [DESIPRAMINE HYDROCHLORIDE] |  |  |  |  | Pupil size (Mus musculus [13]): 0.66 mm
